CAL PDZ FP-1: blocks peptide binding to human CAL PDZ domain | Q9HD26 | purified CAL PDZ, TMR-peptide fluorescence polarization, 1 h | inhibition, % at 20 µM | 0.02% of 330,000 active | AID 504414;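 active = highest replicate inhibition of at least 40%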;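 note: plate controls were DMSO neutral control wells for no effect and unlabeled competitor peptide control wells for full effect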
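material = purified tagged CAL PDZ domain construct (CerCALP) | compound dosing = 20 µM, one dose | times = 1 h at RT | measured by = fluorescence polarization from S- and P-plane intensities, G-factor corrected | read-out = inhibition from polarization loss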
ERAP1 inh: ERAP1 (human) enzyme inhibition | Q9NZ08 | recombinant ERAP1, Leu-AMC fluorescence, 60 min | inhibition, % at 10.7 µM | 0.15% of 340,000 active | AID 652197;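 active = mean replicate inhibition of at least 30%, or all replicates individually reaching that 30% level; inactive = mean below 30% and not every replicate reaching it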;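 note: 0% = neutral control wells and 100% = L-leucinethiol positive control wells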
CAL PDZ FP-2: CAL PDZ (human) peptide binding inhibition | Q9HD26 | purified CAL PDZ, TMR-peptide fluorescence polarization, 1 h | inhibition, % at 24.9 µM | 0.92% of 300,000 active | AID 602252;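 active = mean inhibition of at least 30% with at least half of replicates also reaching 30%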;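 note: 0% = DMSO neutral control and 100% = excess unlabeled competitor peptide PRC23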
DENV2 CPE: DENV2-induced cell death inhibition; DENV2-infected cells, cytopathic effect rescue, plate reader; CPE inhibition, % at 9.99 µM; 1.7% of 350,000 active; AID 651640; in the data active = CPE inhibition above about 20%, passing the limit was not always enough; tested in BHK-21 cells;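 note: 0% = median of neutral control wells and 100% = median of positive control wells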
S100A4 inh HTS: S100A4-myosin IIA interaction inhibition; P26447; S100A4/TAMRA-MyoIIA peptide fluorescence polarization; inhibition, % at 10.7 µM; 0.14% of 360,000 active; AID 652163;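 active = mean inhibition of at least 70% across replicates, with every replicate also reaching that level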
Target sequence (P26447 whole entry, looked up): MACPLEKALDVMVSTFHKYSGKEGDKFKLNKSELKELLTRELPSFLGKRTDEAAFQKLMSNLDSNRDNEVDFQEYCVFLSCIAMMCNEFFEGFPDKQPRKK
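Material: S100A4 monomer (human). Medium: Calcium-containing HEPES buffer, pH 7.2. Probe or stimulus: labelled myosin peptide probe, 5 nM. Compound dosing: one concentration per compound. Timing: polarization read 5 min after assay mix addition, stable 5–60 min. Benchmarks: DMSO as neutral control, TFP as positive control.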
SIRT5 inh: sirtuin-5 (human) deacylase inhibition | 1.1% of 330,000 active | Q9NXA8 | Purified SirT5, succinyl-peptide AMC, trypsin-coupled fluorescence | inhibition, % at 15 µM; in the data active = inhibition above about 15%
Target sequence (Q9NXA8 whole entry, looked up): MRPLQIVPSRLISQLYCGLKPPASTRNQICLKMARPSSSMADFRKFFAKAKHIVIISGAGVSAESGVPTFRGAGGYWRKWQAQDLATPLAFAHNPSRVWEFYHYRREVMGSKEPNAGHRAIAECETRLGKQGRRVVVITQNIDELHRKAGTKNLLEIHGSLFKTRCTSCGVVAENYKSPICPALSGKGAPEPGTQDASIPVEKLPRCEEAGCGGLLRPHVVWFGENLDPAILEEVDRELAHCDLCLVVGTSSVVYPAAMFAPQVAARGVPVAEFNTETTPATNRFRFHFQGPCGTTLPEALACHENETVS
An asterisk follows results filed as active; ? = inconclusive; / = no result given; ! = a repeat was not active. A selection: hits, their analogues and other compounds. The true share with any hit is near 2.9%.

SMILES | CAL PDZ FP-1 | ERAP1 inh | CAL PDZ FP-2 | DENV2 CPE | S100A4 inh HTS | SIRT5 inh
Cc1[nH]c2ccc(C(=O)O)cc2c1C | 0.2 | / | 1.8 | / | / | /
Cc1cccnc1NC(=O)c1cccc(S(=O)(=O)N2CCCC2)c1 | -2.6 | 1.7 | -3.8 | 31.2* | -0.8 | -0.2
C[C@@H]1CCCCO[C@@H](CN(C)C(=O)CCCN(C)C)[C@@H](C)CN([C@H](C)CO)C(=O)c2cc(NS(=O)(=O)c3ccc(Cl)cc3)ccc2O1 | / | -4.6 | / | 1.9 | 5.9 | 5.3
C[C@@H]1CCCCO[C@@H](CN(C)C(=O)Nc2ccc(F)cc2)[C@@H](C)CN([C@H](C)CO)C(=O)c2cc(NS(=O)(=O)c3ccccc3)ccc2O1 | / | -0.1 | / | 31.3* | -3.2 | -1.4
Cc1ccc(-c2nc(NCCCO)c3ccccc3n2)cc1 | -2.1 | -0.9 | 6.9 | 31.3* | 3.0 | -13.6
CCO/C=C1/C(=O)N(c2ccccc2OC)C(=O)c2ccccc21 | -1.2 | -1.9 | -2.1 | -5.3 | -13.8 | 3.7
O=C(Nc1ccccc1)N1CCCCN2[C@@H](CO)[C@H](c3ccc(C#Cc4cccnc4)cc3)[C@@H]2C1 | / | 0.3 | / | -10.7 | -5.5 | -1.7
CCN(CC(=O)NCc1cccs1)C(=O)/C=C/c1ccc(OC)cc1OC | -2.6 | 0.3 | -3.0 | 30.4* | 1.0 | 1.2
COc1cccc(CNC(=O)[C@@H]2CCCN2C(=O)[C@H]2CCCCN2C(=O)c2ccc(Cl)cc2)c1 | / | / | / | 77.9* | -8.5 | -0.9
COc1ccc(OCC(O)CNC(=O)c2ccc(OC)cc2)cc1 (stereo unspecified) | -1.0 | -5.3 | -0.6 | -0.6 | 0.4 | 2.6
Cc1noc(C)c1S(=O)(=O)Nc1ccc2c(c1)C(=O)N([C@H](C)CO)C[C@@H](C)[C@@H](CN(C)C(=O)c1ccncc1)OCCCC[C@H](C)O2 | / | 1.7 | / | -2.4 | 6.5 | 2.5
CC(C)CC#Cc1ccc2c(c1)O[C@@H](CN(C)C(=O)NC(C)C)[C@@H](C)CN([C@@H](C)CO)S2(=O)=O | / | 0.0 | / | 4.2 | -1.3 | 6.7
O=C(Cn1[nH]c(=O)c2ccccc2c1=O)OCC(=O)c1ccc(F)cc1 | -2.3 | 0.2 | -0.4 | ? | -4.0 | 15.7*
C[C@@H]1CN([C@@H](C)CO)S(=O)(=O)c2ccc(/C=C/c3ccccc3)cc2O[C@@H]1CN(C)C(=O)NC1CCCC1 | / | -0.9 | / | 7.8 | -12.5 | 20.2*
COc1cc(/C=N/N2CCN(Cc3ccc(Cl)cc3)CC2)cc(Br)c1O | -0.7 | 0.1 | 4.2 | 8.6 | 2.0 | 18.4*
CC1CN(C(=O)/C=C/c2ccc([N+](=O)[O-])s2)CC(C)O1 (stereo unspecified) | 0.0 | 3.3 | 39.5* | -4.9 | 2.0 | 4.4
C[C@@H]1CN([C@H](C)CO)C(=O)c2cccc(NC(=O)Nc3ccc4c(c3)OCO4)c2O[C@H]1CN(C)S(=O)(=O)c1cn(C)cn1 | / | 3.6 | / | 7.1 | -0.6 | 0.6
CCCCN1CCC(CN2C(=O)C(=O)NC[C@@H]2Cc2ccccc2)CC1 | -0.8 | 0.8 | -2.1 | -2.7 | -15.1 | -1.8
CCCNC(=O)C1(C)CCCN(Cc2ccc(Oc3ccccc3)cc2)C1 (stereo unspecified) | / | 12.9 | / | 0.5 | -0.9 | -2.4
O=C(C[C@@H]1CC[C@H]2[C@@H](COC[C@@H](O)CN2C(=O)Nc2ccccc2)O1)NCCc1ccncc1 | / | 1.3 | / | -14.3 | -5.5 | -1.1
O=C(c1cccc(F)c1)N1CC[C@H]2[C@H](CO)Nc3ccc(-c4ccc(F)cc4)cc3[C@H]21 | / | 0.7 | / | -1.0 | 102.0* | 7.7
CN(C)S(=O)(=O)c1cccc(COc2ncnc3c(Cl)cc(Cl)cc23)c1 | -0.5 | 2.5 | 55.9* | 12.9 | 1.1 | -0.3
C[C@@H]1CN([C@@H](C)CO)S(=O)(=O)c2ccc(-c3cccnc3)cc2O[C@H]1CN(C)C(=O)NC1CCCCC1 | / | -4.2 | / | 12.1 | -1.2 | -12.6
COc1ccc(C(=O)Nc2ccc3c(c2)C(=O)N(C)C[C@@H](OC)[C@H](C)CN[C@@H](C)CO3)cc1 | / | -0.2 | / | 11.2 | 7.3 | -12.2
COc1ccc(S(=O)(=O)N(C)C[C@H]2Oc3c(NC(=O)c4ccncc4)cccc3C(=O)N([C@H](C)CO)C[C@@H]2C)cc1 | -0.7 | 1.3 | 1.8 | 24.6*! | -5.4 | -0.5
CCOC(=O)C1(CCOc2ccccc2)CCN(Cc2ccc(COC)o2)CC1 | -2.3 | / | -0.9 | / | / | /
